Experiment [1] has as its target T1, Bcl-2-related protein A1 (Homo sapiens, UniProt Q16548).
T1 sequence (Q16548 whole entry): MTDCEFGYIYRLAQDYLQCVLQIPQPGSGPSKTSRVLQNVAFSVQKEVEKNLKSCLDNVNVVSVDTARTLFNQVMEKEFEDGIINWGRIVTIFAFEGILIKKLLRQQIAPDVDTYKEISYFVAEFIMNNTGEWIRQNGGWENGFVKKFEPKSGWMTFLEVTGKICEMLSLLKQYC
Put plainly: Inhibition of N-terminal FITC BH3 peptide binding to GST-tagged Bfl1 by fluorescence polarization assay. The gist of the method: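 Then FITC-Bid BH3 peptide (5.6 nM working solution) was added and incubated 4 h at room temperature. Ten concentrations in 10% DMSO. Fluorescence polarization read at ex 485/em 530 nm. IC50 from sigmoidal dose-response non-linear regression.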

For experiment [2], the target named is T1, Bcl-2-related protein A1. As to the kind of experiment: Inhibition of N-terminal FITC BH3 peptide binding to GST-tagged Bfl1 by time resolved-FRET assay. The gist of the method:
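10-point 2-fold dilution series in 10% final DMSO, in duplicate wells. FITC-Bid (5.6 nM) plus Tb-antibody (2.5 nM) was then added and incubated 4 h at room temperature. TR-FRET read at ex 340 nm, signal taken as the 520/490 nm emission ratio.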

Regarding `CN1CCN(C2=CC(=O)N(c3ccc(Cl)cc3)C2=O)CC1`, the IC50 at Bcl-2-related protein A1 [1] and on Bcl-2-related protein A1 [2] was > 10 µM in each case.

As to `O=C1C(Cl)=C(NCCO)C(=O)N1c1ccc(Cl)c(Cl)c1`, the IC50 on Bcl-2-related protein A1 [1] and on Bcl-2-related protein A1 [2] was > 50 µM throughout.

With `CN(C)C1=C(Cl)C(=O)N(c2ccc(Cl)c(Cl)c2)C1=O`, the results for the IC50 at Bcl-2-related protein A1 [1] and on Bcl-2-related protein A1 [2] were 0.3 µM and 0.4 µM, respectively.

As for `O=C1C(Cl)=C(N2CCN(Cc3ccc4c(c3)OCO4)CC2)C(=O)N1c1ccc(Cl)c(Cl)c1`, the 50% inhibitory concentration (IC50) on Bcl-2-related protein A1 [2] amounted to 2.1 µM.

For `O=C1C(Cl)=C(N2CCN(C/C=C/c3ccccc3)CC2)C(=O)N1c1ccc(Cl)c(Cl)c1`, the IC50 at Bcl-2-related protein A1 [1] was found to be 0.25 µM; on Bcl-2-related protein A1 [2] it was 0.69 µM.

As for `CN1CCN(C2CC(=O)N(c3ccc(Cl)c(Cl)c3)C2=O)CC1` (configuration not stated), the IC50 on Bcl-2-related protein A1 [1] and at Bcl-2-related protein A1 [2] was > 10 µM each time.

On to `CN1CCN(C2=C(Cl)C(=O)N(c3ccc(Cl)c(Cl)c3)C2=O)CC1`, for which the IC50 at Bcl-2-related protein A1 [1] was 0.6 µM; at Bcl-2-related protein A1 [2], 0.8 µM.

With `CN1CCN(C2=C(Cl)C(=O)N(c3cc(Cl)cc(Cl)c3)C2=O)CC1`, the IC50 amounted to 2.4 µM at Bcl-2-related protein A1 [1] and 1.9 µM on Bcl-2-related protein A1 [2].

The molecule `CN1CCN(C2=C(Cl)C(=O)N(c3ccc(Cl)cc3Cl)C2=O)CC1` gave an IC50 on Bcl-2-related protein A1 [2] of 1.4 µM.

At Bcl-2-related protein A1 [2], `CN1CCN(C2=C(Cl)C(=O)N(c3cccc(Cl)c3Cl)C2=O)CC1` returned an IC50 of 2.6 µM.

On to `CN1CCN(C2=C(Cl)C(=O)N(c3ccccc3Cl)C2=O)CC1`, for which the IC50 on Bcl-2-related protein A1 [1] was 3.3 µM; at Bcl-2-related protein A1 [2], 1 µM.

With `CN1CCN(C2=C(Cl)C(=O)N(c3cccc(Cl)c3)C2=O)CC1`, the IC50 at Bcl-2-related protein A1 [1] amounted to 2.1 µM; at Bcl-2-related protein A1 [2] it was 1.2 µM.

As to `Cc1cccc(N2C(=O)C(Cl)=C(N3CCN(C)CC3)C2=O)c1`, the IC50 came to 12.6 µM at Bcl-2-related protein A1 [1] and 10.8 µM on Bcl-2-related protein A1 [2].

Regarding `CN1CCN(C2=C(Cl)C(=O)N(c3cccc([N+](=O)[O-])c3)C2=O)CC1`, the IC50 on Bcl-2-related protein A1 [1] came out at 6.8 µM; at Bcl-2-related protein A1 [2], 3.9 µM.

Turning to `CN1CCN(C2=C(Cl)C(=O)N(c3ccncc3Cl)C2=O)CC1`, the half-maximal inhibitory concentration (IC50) on Bcl-2-related protein A1 [1] was 29 µM; on Bcl-2-related protein A1 [2], 35.6 µM.

Consider `O=C1C(Cl)=C(N2CCCC2)C(=O)N1c1ccc(Cl)c(Cl)c1`, for which the IC50 on Bcl-2-related protein A1 [1] and on Bcl-2-related protein A1 [2] was > 50 µM in each case.

`O=C1C(Cl)=C(N2CCCCC2)C(=O)N1c1ccc(Cl)c(Cl)c1`: the IC50 on Bcl-2-related protein A1 [1] and on Bcl-2-related protein A1 [2] was > 50 µM each time.

With `O=C1C(Cl)=C(NCc2ccccc2)C(=O)N1c1ccc(Cl)c(Cl)c1`, the IC50 on Bcl-2-related protein A1 [1] and at Bcl-2-related protein A1 [2] was > 50 µM throughout.

Take `O=C1C(Cl)=C(N2CCOCC2)C(=O)N1c1ccc(Cl)c(Cl)c1`: the values for the IC50 on Bcl-2-related protein A1 [1] and at Bcl-2-related protein A1 [2] were 0.8 µM and 0.45 µM, respectively.

As to `CCN1CCN(C2=C(Cl)C(=O)N(c3ccc(Cl)c(Cl)c3)C2=O)CC1`, the figures for the IC50 at Bcl-2-related protein A1 [1] and at Bcl-2-related protein A1 [2] were 1.7 µM and 1 µM, respectively.

`C[C@@H]1CN(C2=C(Cl)C(=O)N(c3ccc(Cl)c(Cl)c3)C2=O)CCN1`: the IC50 at Bcl-2-related protein A1 [1] was 0.6 µM; on Bcl-2-related protein A1 [2], 0.8 µM.

For `C[C@H]1CN(C2=C(Cl)C(=O)N(c3ccc(Cl)c(Cl)c3)C2=O)CCN1`, the IC50 at Bcl-2-related protein A1 [1] is 2.2 µM; at Bcl-2-related protein A1 [2] it was 1.1 µM.

In turn, `CC1C(=O)NCCN1C1=C(Cl)C(=O)N(c2ccc(Cl)c(Cl)c2)C1=O` (configuration not stated) came in with an IC50 on Bcl-2-related protein A1 [2] of 2 µM.

As for `CCCCN1CCN(C2=C(Cl)C(=O)N(c3ccc(Cl)c(Cl)c3)C2=O)CC1`, the IC50 at Bcl-2-related protein A1 [1] was 10.5 µM; at Bcl-2-related protein A1 [2], 3.3 µM.

In the case of `O=C1C(Cl)=C(N2CCN(CCO)CC2)C(=O)N1c1ccc(Cl)c(Cl)c1`, the IC50 at Bcl-2-related protein A1 [1] stood at 0.24 µM; at Bcl-2-related protein A1 [2], 0.62 µM.

`O=C1C(Cl)=C(N2CCN(CCOCCO)CC2)C(=O)N1c1ccc(Cl)c(Cl)c1`: the IC50 on Bcl-2-related protein A1 [1] is 0.3 µM; at Bcl-2-related protein A1 [2], 0.4 µM.

Regarding `O=C1C(Cl)=C(N2CCN(c3ccccc3)CC2)C(=O)N1c1ccc(Cl)c(Cl)c1`, the IC50 was determined as 4.9 µM on Bcl-2-related protein A1 [1] and 4.1 µM on Bcl-2-related protein A1 [2].

As for `COc1ccccc1N1CCN(C2=C(Cl)C(=O)N(c3ccc(Cl)c(Cl)c3)C2=O)CC1`, the IC50 on Bcl-2-related protein A1 [1] stood at 9.6 µM; at Bcl-2-related protein A1 [2], 6.2 µM.

In the case of `COc1cccc(N2CCN(C3=C(Cl)C(=O)N(c4ccc(Cl)c(Cl)c4)C3=O)CC2)c1`, the values for the 50% inhibitory concentration (IC50) on Bcl-2-related protein A1 [1] and on Bcl-2-related protein A1 [2] were 1.2 µM and 5 µM, respectively.

For `COc1ccc(N2CCN(C3=C(Cl)C(=O)N(c4ccc(Cl)c(Cl)c4)C3=O)CC2)cc1`, the IC50 at Bcl-2-related protein A1 [1] is > 10 µM; on Bcl-2-related protein A1 [2], 8.3 µM.

For `Cc1cccc(N2CCN(C3=C(Cl)C(=O)N(c4ccc(Cl)c(Cl)c4)C3=O)CC2)c1`, the IC50 is > 10 µM at Bcl-2-related protein A1 [1] and 8.3 µM at Bcl-2-related protein A1 [2].

With `O=C1C(Cl)=C(N2CCN(c3cccc(C(F)(F)F)c3)CC2)C(=O)N1c1ccc(Cl)c(Cl)c1`, the IC50 at Bcl-2-related protein A1 [1] and on Bcl-2-related protein A1 [2] was > 10 µM in each case.

Regarding `O=C1C(Cl)=C(N2CCN(Cc3ccccc3)CC2)C(=O)N1c1ccc(Cl)c(Cl)c1`, the IC50 turned out to be 2.4 µM on Bcl-2-related protein A1 [1] and 1.3 µM on Bcl-2-related protein A1 [2].

By IC50 is commonly meant the concentration that inhibits the measured activity by half. Read a high IC50 as lower potency.

(Values after ChEMBL document CHEMBL1268986, “Inhibition of Bfl-1 with N-aryl maleimides” (Bioorg Med Chem Lett, 2010).)
